According to ChEMBL document CHEMBL3259802, “Anticonvulsant evaluation of clubbed indole-1,2,4-triazine derivatives: a synthetic approach” (Eur J Med Chem, 2014):
pIC50: −log10 of the molar value. Active and inactive are the calls of the source. The rule behind the calls is not given here.

What was measured:
Mus musculus [1] = assay: Anticonvulsant activity in Swiss albino mouse assessed as protection against PTZ-induced seizure at 200 mg/kg, po administered 60 mins prior to pentylenetetrazole challenge; type: functional
Mus musculus [2] = assay: Neurotoxicity in Swiss albino mouse assessed as motor impairment at 100 mg/kg, po by rotarod test; type: toxicity, organism-based; design: dose 100 mg/kg, route oral; details: in vivo
Outline: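 Mice trained on rotarod (3.2 cm, 10 rpm) received 100 mg/kg orally in 0.5% sodium carboxymethylcellulose; neurotoxicity scored as percentage of animals failing to keep equilibrium on rod for 60 s.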

[3] = Neurotoxicity in ip dosed Swiss albino mouse measured during phase 2 trials by rotarod test; type: toxicity, organism-based; details: in vivo
Outline: (§1)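 Phase II quantitation: groups of six mice given a range of i.p. doses until at least three points fell within 10–90% seizure protection (MES or scPTZ) or rotarod neurotoxicity, tested at time of peak effect.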

Mus musculus [4] = assay: Anticonvulsant activity in Swiss albino mouse assessed as time duration of hind limb tonic extenstion at 100 mg/kg, po administered 60 mins prior to maximal electroshock exposure by MES test (reference value: 16.20 +/- 0.50 secs); type: functional, Hindlimb
Outline: (§2)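 Mice (n=6/group) dosed orally at 100 mg/kg in 0.5% sodium carboxymethylcellulose 60 min before maximal electroshock (150 mA, 0.2 s, corneal electrodes). Duration of hind limb tonic extension noted; abolition scored as protection (% protected). Vehicle controls; mean ± SEM, one-way ANOVA followed by Dunnett's method.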

Mus musculus [5] = assay: Anticonvulsant activity in ip dosed Swiss albino mouse assessed as protection against maximal electroshock-induced tonic-clonic seizure spread measured after 0.5 hrs by MES test; type: functional; details: read-out: MED
Outline: (§3)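 Swiss albino mice pre-screened 24 h earlier with 50 mA, 60 Hz, 0.2 s corneal shock; saline drop in eyes. Compounds in 0.5% sodium carboxymethylcellulose given i.p. at 30, 100 and 300 mg/kg; MES applied after 0.5 h and 4 h. Protection = abolition of hind limb tonic extensor component in half or more of four mice.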

Rattus norvegicus [6] = assay: Increase in GABA level in Wistar rat whole brain at 100 mg/kg, ip after 2 hrs measured per 100 mg of tissue (reference value: 46.8 +/- 6.03 ug); type: functional; details: route intraperitoneal
Outline: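 Adult Wistar rats, six per group, given 100 mg/kg i.p. (clobazam 30 mg/kg p.o. reference); decapitated 2 h later, whole brains put into ice-cold 80% ethanol and GABA determined enzymatically in tissue extracts. Mean ± SEM; Student's t test versus control.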

Mus musculus [7] = assay: Anticonvulsant activity in ip dosed Swiss albino mouse assessed as protection against maximal electroshock-induced tonic-clonic seizure spread measured after 4 hrs by MES test; type: functional; details: read-out: MED; outline: as §3
Mus musculus [8] = assay: Anticonvulsant activity in ip dosed Swiss albino mouse assessed as protection against pentylenetetrazole-induced seizure measured at the time of peak effect during phase 2 trials; type: functional; outline: as §1
[9] = Displacement of [3H]BTX-B from neurotoxin site 2 of voltage-gated sodium channel in rat cerebral cortex synaptoneurosomes by scintillation counting analysis; type: tissue-based
Mus musculus [10] = assay: Neurotoxicity in Swiss albino mouse assessed as minimal motor impairment at 300 mg/kg, ip after 0.5 hrs by rotarod test; type: toxicity, organism-based; design: dose 300 mg/kg, route intraperitoneal; details: in vivo
Outline: (§4)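 Rotarod minimal motor impairment: mice trained on 3.2 cm rod at 10 rpm; i.p. doses of 30, 100 and 300 mg/kg, four mice each, tested at 0.5 h and 4 h. Neurotoxicity = failure to stay on rod at least 1 min in each of three trials.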

Mus musculus [11] = assay: Anticonvulsant activity in Swiss albino mouse assessed as protection against PTZ-induced seizure at 100 mg/kg, po administered 60 mins prior to pentylenetetrazole challenge; type: functional
Mus musculus [12] = assay: Anticonvulsant activity in Swiss albino mouse assessed as seizure latency to onset of clonus at 100 mg/kg, po administered 60 mins prior to pentylenetetrazole challenge (reference value: 1.54 +/- 0.90 mins); type: functional
Mus musculus [13] = assay: Anticonvulsant activity in ip dosed Swiss albino mouse assessed as protection against pentylenetetrazole-induced seizures after 0.5 hrs; type: functional; details: read-out: MED
Outline: (§5)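 Compounds in 0.5% sodium carboxymethylcellulose injected i.p. at 30, 100, 300 mg/kg (four mice per dose); at 0.5 h or 4 h, pentylenetetrazol 70 mg/kg given s.c. as 0.5% solution in posterior midline. Observation 30 min; absence of clonic spasm in half or more of animals scored as protection.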

Mus musculus [14] = assay: Anticonvulsant activity in ip dosed Swiss albino mouse assessed as protection against pentylenetetrazole-induced seizures after 4 hrs; type: functional; details: read-out: MED; outline: as §5
Mus musculus [15] = species: Mus musculus; assay: Protective index, ratio of TD50 for Swiss albino mouse to ED50 for anticonvulsant activity in PTZ-treated Swiss albino mouse
Mus musculus [16] = assay: Anticonvulsant activity in Swiss albino mouse assessed as protection against maximal electroshock-induced seizures at 100 mg/kg, po administered 60 mins prior to maximal electroshock exposure by MES test; type: functional; outline: as §2
Rattus norvegicus [17] = assay: Increase in GABA level in Wistar rat whole brain at 30 mg/kg, po for 7 days measured at 4 hrs after last drug dose per 100 mg of tissue (reference value: 49.2 +/- 3.01 ug); type: functional
Rattus norvegicus [18] = species: Rattus norvegicus; assay: Displacement of [3H]BTX-B from neurotoxin site 2 of voltage-gated sodium channel in rat cerebral cortex synaptoneurosomes at 100 uM by scintillation counting analysis; type: tissue-based
Mus musculus [19] = assay: Neurotoxicity in Swiss albino mouse assessed as minimal motor impairment at 300 mg/kg, ip after 4 hrs by rotarod test; type: toxicity, organism-based; design: dose 300 mg/kg, route intraperitoneal; details: in vivo; outline: as §4
Mus musculus [20] = assay: Anticonvulsant activity in ip dosed Swiss albino mouse assessed as protection against maximal electroshock-induced seizure measured at the time of peak effect during phase 2 trials by MES test; type: functional; outline: as §1
Mus musculus [21] = assay: Anticonvulsant activity in Swiss albino mouse assessed as protection against pentylenetetrazole-induced seizures at 300 mg/kg, ip after 0.5 hrs; type: functional, organism-based; design: dose 300 mg/kg; outline: as §5
Mus musculus [22] = assay: Anticonvulsant activity in Swiss albino mouse assessed as protection against maximal electroshock-induced tonic-clonic seizure spread measured at 300 mg/kg, ip after 0.5 hrs by MES test; type: functional, organism-based; design: dose 300 mg/kg
Outline: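 Groups of four mice, screened 24 h beforehand with corneal shock (50 mA, 60 Hz, 0.2 s), saline drop in each eye. Test doses of 30, 100 or 300 mg/kg ip were suspended in 0.5% sodium carboxymethylcellulose. The shock was applied 0.5 h and 4.0 h after dosing. Protection: abolition of hind-limb tonic extension in half or more of the animals.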

Mus musculus [23] = assay: Anticonvulsant activity in Swiss albino mouse assessed as protection against maximal electroshock-induced tonic-clonic seizure spread measured at 300 mg/kg, ip after 4 hrs by MES test; type: functional, organism-based; design: dose 300 mg/kg; outline: as §3
Mus musculus [24] = assay: Neurotoxicity in Swiss albino mouse assessed as minimal motor impairment at 100 mg/kg, ip after 4 hrs by rotarod test; type: toxicity, organism-based; design: dose 100 mg/kg, route intraperitoneal; details: in vivo; outline: as §4
Mus musculus [25] = assay: Anticonvulsant activity in Swiss albino mouse assessed as protection against maximal electroshock-induced seizures at 30 mg/kg, po administered 60 mins prior to maximal electroshock exposure by MES test; type: functional
Mus musculus [26] = assay: Neurotoxicity in Swiss albino mouse assessed as minimal motor impairment at 100 mg/kg, ip after 0.5 hrs by rotarod test; type: toxicity, organism-based; design: dose 100 mg/kg, route intraperitoneal; details: in vivo; outline: as §4
Mus musculus [27] = assay: Anticonvulsant activity in Swiss albino mouse assessed as decrease in time duration of hind limb tonic extenstion at 30 mg/kg, po administered 60 mins prior to maximal electroshock exposure by MES test; type: functional, organism-based; design: dose 30 mg/kg; details: Hindlimb

| SMILES | Activity (Mus musculus [2]) | TD50 [3] [mg/kg] | Time (Mus musculus [4]) [s] | minimal effective dose (Mus musculus [5]) [mg/kg] | Activity (Rattus norvegicus [6]) [µg] | minimal effective dose (Mus musculus [7]) [mg/kg] | ED50 (Mus musculus [8]) [mg/kg] | pIC50 [9] | Activity (Mus musculus [10]) | minimal effective dose (Mus musculus [13]) [mg/kg] | minimal effective dose (Mus musculus [14]) [mg/kg] | Activity (Mus musculus [16]) [%] | Activity (Rattus norvegicus [17]) [µg] | inhibition (Rattus norvegicus [18]) [%] | Activity (Mus musculus [19]) | ED50 (Mus musculus [20]) [mg/kg] | further results |
| --- | --- | --- | --- | --- | --- | --- | --- | --- | --- | --- | --- | --- | --- | --- | --- | --- | --- |
| CCCC(CCC)C(=O)[O-].[Na+] [VALPROATE SODIUM] | Non-toxic |  |  |  |  |  |  |  |  |  |  |  |  |  |  |  | Activity (Mus musculus [1]): 100% |
| NC1NC(=S)NN=C1n1c(-c2ccccc2)c(C(=O)O)c2cc(C(F)(F)F)ccc21 (centres undefined) |  | 100 |  |  |  |  |  |  |  |  |  |  |  |  |  |  |  |
| CC(=O)c1c(-c2ccccc2)n(C2=NNC(=S)NC2N)c2ccc(F)cc12 (centres undefined) | Non-toxic | 290 | 5.4 | 30 | 93.5 | 30 | 68 | 3.97 | Non-toxic | 100 | 100 | 100 | 110 | 50.4 | Non-toxic | 7 | Activity (Mus musculus [11]): 83.3%; Time (Mus musculus [12]): 9.8 min; Ratio TD50/ED50 (Mus musculus [15]): 3.39 |
| CC(=O)c1c(-c2ccccc2)n(C2=NNC(=S)NC2N)c2ccc(C(F)(F)F)cc12 (centres undefined) |  | 95 | 13.5 | 30 | 75.4 | 30 |  |  | Non-toxic |  | 300 | 33.3 | 79.1 |  | Non-toxic | 40 | Activity (Mus musculus [21]): inactive |
| CCC1(C)CC(=O)NC1=O (centres undefined) [ETHOSUXIMIDE] |  |  |  |  |  |  | 130 |  |  | 100 | 300 |  |  |  |  | > 1000 | Activity (Mus musculus [22]): inactive; Activity (Mus musculus [23]): inactive |
| O=C1NC(=O)C(c2ccccc2)(c2ccccc2)N1 [PHENYTOIN] | Non-toxic |  |  | 30 |  | 30 |  | 3.90 |  |  |  |  |  | 49.6 |  |  | Activity (Mus musculus [24]): Non-toxic; Activity (Mus musculus [25]): 100%; Activity (Mus musculus [26]): Non-toxic; inhibition (Mus musculus [27]): Active |
